Measured values published in ChEMBL document CHEMBL2163314, “Potent aminocyclitol glucocerebrosidase inhibitors are subnanomolar pharmacological chaperones for treating gaucher disease” (J Med Chem, 2012).
Active and inactive are the calls of the source. No cut-off for these calls is given here.

Target: T1, Non-lysosomal glucosylceramidase (Mus musculus) (UniProt Q69ZF3)
T1 sequence (whole entry): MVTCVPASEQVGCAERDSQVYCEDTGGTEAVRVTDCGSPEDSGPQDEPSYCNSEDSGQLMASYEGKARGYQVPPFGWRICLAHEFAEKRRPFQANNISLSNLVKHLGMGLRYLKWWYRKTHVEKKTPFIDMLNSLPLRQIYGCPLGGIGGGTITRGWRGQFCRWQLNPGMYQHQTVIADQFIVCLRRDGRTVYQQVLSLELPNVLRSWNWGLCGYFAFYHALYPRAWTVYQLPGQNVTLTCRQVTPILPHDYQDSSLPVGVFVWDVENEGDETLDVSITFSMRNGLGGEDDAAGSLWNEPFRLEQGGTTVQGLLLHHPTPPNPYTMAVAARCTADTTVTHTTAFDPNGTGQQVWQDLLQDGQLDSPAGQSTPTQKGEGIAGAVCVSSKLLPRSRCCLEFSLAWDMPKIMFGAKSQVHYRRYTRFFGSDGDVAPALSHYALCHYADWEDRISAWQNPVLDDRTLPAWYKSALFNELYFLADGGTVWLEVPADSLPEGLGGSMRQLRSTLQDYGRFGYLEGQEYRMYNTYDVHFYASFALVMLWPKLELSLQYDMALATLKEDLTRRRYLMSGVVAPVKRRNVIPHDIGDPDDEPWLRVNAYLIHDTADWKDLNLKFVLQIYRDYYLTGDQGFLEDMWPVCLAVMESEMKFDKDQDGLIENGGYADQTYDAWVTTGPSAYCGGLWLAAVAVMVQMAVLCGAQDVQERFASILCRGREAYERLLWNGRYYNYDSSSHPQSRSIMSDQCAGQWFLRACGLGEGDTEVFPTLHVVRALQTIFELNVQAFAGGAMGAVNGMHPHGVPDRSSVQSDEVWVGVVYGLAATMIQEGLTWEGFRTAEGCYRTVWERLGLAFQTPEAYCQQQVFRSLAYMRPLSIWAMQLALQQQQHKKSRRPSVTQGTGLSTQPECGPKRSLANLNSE
Assay: Inhibition of GBA2 activity in mouse tissue homogenate at 50 uM
Method in brief: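 Mouse tissue homogenates were used to separate nonlysosomal GBA2 from lysosomal GCase β-glucosidase activity. Compounds were screened at 50 and 5 μM with 3 mM substrate. Two independent experiments, each run in duplicate.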

inhibition: Active
Compound: CCCCCCCCCN1C[C@H](O)[C@@H](O)[C@H](O)[C@H]1CO
